Screening data deposited in PubChem BioAssay by several laboratories.
Runt-CBFb FRET: inhibitors of human RUNX1 Runt domain binding to CBFb; inhibition, % at 20 µM; Q01196+Q13951; 220,000 tested, 0.46% active; Cerulean-Runt/Venus-CBFb FRET ratio 530/480, 1 h;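 active = inhibition over about 50% at 20 µM in the single-dose screen, limit read from the data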
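Assay system: Cerulean-Runt domain / Medium: Tris 50 mM pH 7.5, KCl, K2SO4, 0.01% BSA / Timing: protein complex preformed 1 h, compound exposure 1 h, room temperature, dark / Measured by: FRET, excitation 422 nm, emission at 530 and 480 nm / Evaluation: loss of energy transfer signal / Control set: 5 µM unlabeled CBFb as full-inhibition high control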
PERK inhibitor: human PERK inhibition, primary cell-based screen | inhibition, % at 5.6 µM | Q9NZJ5 | CHO PERK-DD fusion, SEAP luminescence translation reporter | 220,000 tested, 0.17% active;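 active = inhibition above the mean inhibition of all tested compounds plus 3 SD, set separately per screening campaign, cut at about 2.9% in these data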;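 note: PERK kinase domain activated by AP20187 dimerizer at 100 nM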
eIF4E-4G inh: blocks eIF4E binding to eIF4G; AID 782; TR-FRET eIF4E-eIF4GI(517-606) binding, 2 h; 220,000 tested, 0.37% active; inhibition, % at 21.7 µM; P63073+Q04637;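 active = inhibition above about 30%, limit read from the data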
Target sequence (P63073 whole entry, looked up): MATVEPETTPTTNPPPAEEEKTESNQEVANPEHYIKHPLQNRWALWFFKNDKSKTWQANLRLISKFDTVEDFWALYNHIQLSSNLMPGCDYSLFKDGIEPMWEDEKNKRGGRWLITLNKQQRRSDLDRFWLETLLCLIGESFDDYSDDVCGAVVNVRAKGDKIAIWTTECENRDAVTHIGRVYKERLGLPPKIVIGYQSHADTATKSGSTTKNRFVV
Target sequence (Q04637 whole entry, looked up): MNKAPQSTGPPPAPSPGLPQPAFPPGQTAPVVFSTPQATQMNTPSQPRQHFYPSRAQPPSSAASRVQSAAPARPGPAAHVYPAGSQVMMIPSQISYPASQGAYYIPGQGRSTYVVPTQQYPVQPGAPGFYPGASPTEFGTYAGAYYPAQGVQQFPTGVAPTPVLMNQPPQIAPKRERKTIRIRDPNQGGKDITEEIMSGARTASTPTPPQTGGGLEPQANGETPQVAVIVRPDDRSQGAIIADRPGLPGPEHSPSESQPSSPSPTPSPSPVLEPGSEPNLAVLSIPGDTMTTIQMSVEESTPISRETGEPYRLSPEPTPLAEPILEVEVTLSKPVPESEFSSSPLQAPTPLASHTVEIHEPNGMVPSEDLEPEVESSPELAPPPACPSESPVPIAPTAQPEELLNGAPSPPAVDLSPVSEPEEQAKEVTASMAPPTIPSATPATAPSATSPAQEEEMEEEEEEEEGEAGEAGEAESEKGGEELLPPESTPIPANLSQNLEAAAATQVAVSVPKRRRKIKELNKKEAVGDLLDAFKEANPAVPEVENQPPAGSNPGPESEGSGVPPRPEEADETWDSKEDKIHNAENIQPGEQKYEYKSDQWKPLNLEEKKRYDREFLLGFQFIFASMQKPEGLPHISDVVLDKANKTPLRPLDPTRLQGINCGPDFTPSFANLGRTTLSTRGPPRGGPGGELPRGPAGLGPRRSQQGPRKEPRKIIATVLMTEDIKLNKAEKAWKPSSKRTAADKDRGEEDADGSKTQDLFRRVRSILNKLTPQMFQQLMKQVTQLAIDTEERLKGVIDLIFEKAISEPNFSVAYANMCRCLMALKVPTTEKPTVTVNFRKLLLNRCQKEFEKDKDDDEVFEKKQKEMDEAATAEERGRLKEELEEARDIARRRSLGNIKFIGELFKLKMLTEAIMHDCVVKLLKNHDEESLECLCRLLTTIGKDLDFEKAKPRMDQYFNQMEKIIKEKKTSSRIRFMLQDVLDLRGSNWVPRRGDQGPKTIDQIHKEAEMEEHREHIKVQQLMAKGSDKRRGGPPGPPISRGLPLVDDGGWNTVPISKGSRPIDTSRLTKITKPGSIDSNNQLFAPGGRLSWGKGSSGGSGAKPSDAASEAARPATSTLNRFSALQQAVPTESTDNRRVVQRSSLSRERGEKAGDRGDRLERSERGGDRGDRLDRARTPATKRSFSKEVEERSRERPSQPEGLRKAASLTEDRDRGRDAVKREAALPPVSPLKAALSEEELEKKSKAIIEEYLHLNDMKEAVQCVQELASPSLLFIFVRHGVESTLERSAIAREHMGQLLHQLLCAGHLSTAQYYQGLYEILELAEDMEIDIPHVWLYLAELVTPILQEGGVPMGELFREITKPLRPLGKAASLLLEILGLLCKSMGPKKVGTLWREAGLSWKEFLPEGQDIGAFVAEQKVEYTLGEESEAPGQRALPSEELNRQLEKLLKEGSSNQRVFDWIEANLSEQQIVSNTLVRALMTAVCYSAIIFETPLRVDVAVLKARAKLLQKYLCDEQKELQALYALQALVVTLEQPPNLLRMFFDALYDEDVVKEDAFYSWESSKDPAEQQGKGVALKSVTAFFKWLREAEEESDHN
Hck-Nef inh: blocks Nef-activated human Hck kinase; 220,000 tested, 0.68% active; P08631; inhibition, % at 20 µM; Recombinant Hck-YEEI plus Nef, Z-Lyte FRET kinase assay;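 active = Hck-Nef kinase inhibition above about 50%, limit read from the data; inactive = inhibition below that limit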
RanGTP-Impb inh: inhibitors of RanGTP-importin-beta interaction, primary screen, biochemical, FRET, CFP-Ran, YFP-importin-beta, homogeneous. 300,000 tested, 1.1% active. inhibition, % (test concentration not listed). cell-free CFP-Ran/YFP-importin-beta FRET ratio;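 active = more than half of the replicate wells show a fall in the fluorescence ratio signal beyond about 16%, limit read from the data, passing the limit was not always enough; inconclusive = exactly half of the replicate wells pass the set limit; inactive = fewer than half of replicates pass the limit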
Runt-SMMHC FRET: Runt domain-CBFb-SMMHC interaction inhibition; 220,000 tested, 0.74% active; AID 1434; inhibition, % at 20 µM; Q01196+Q13951; Cerulean-Runt/Venus-CBFb-SMMHC FRET ratio 530/480, 1 h;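 active = mean inhibition across duplicate retests at 20 µM reaching about 50%, limit read from the data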;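 note: inhibitors lower the FRET ratio by blocking Runt binding to CBFb-SMMHC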
Each line names hits and unclear results; the compound was inactive in the other large screens. Sampled rows, rich in hits. Any-hit rate of the full collection: about 2.2%.

Cc1ccc2cc3c(NC(=O)C4CCCO4)nn(CC(C)C)c3nc2c1 (stereo not drawn)	RanGTP-Impb inh 31
COCCCNC(=S)NCCNc1nc2cc(C)cc(C)c2cc1C#N	none
Cc1cc(C)cc(-n2c(N)c(C(=O)Nc3c(C)n(C)n(-c4ccccc4)c3=O)c3nc4ccccc4nc32)c1	Hck-Nef inh 54
O=C(NC(=S)Nc1nc2c(s1)CCCC2)c1ccccc1	none
COc1cccc2sc3ccc(C#CC4(N)CCCCC4)cc3c(=O)c12	RanGTP-Impb inh 55 (no result: Runt-CBFb FRET, PERK inhibitor, eIF4E-4G inh, Hck-Nef inh, Runt-SMMHC FRET)
Nc1cccc2c1C(=O)N(C(=O)c1ccc(Cl)c(S(=O)(=O)N3CCCCCC3)c1)C2=O	RanGTP-Impb inh 20, Runt-SMMHC FRET 62
Cc1ccc(C=C2C(Cl)=C(Cl)C(Cl)=C2Cl)cc1	none
C[C@@H](O)C1NC(=O)[C@H](CCCCN)NC(=O)c2cc([N+](=O)[O-])cc(I)c2NCCC[C@@H](C(N)=O)NC1=O (stereo partly drawn)	eIF4E-4G inh 34.0, RanGTP-Impb inh inconclusive
CCS(=O)(=O)N1CCC(C(=O)Oc2ccccc2Br)CC1	none (no result: Runt-CBFb FRET, PERK inhibitor, eIF4E-4G inh, Hck-Nef inh, Runt-SMMHC FRET)
Cc1ccnc(NS(=O)(=O)c2cccs2)c1	none
O=C1CC(c2ccco2)CC(O)=C1C=NCCN1CCN(C2CC(=O)N(c3ccccc3)C2=O)CC1 (stereo not drawn)	none
CC(=O)Nc1nc2n(n1)C(c1ccccc1)C=C(c1ccccc1)N2 (stereo not drawn)	none
O=C(Nc1cccc(S(=O)(=O)N2CCCCC2)c1)C1CC(=O)N(c2ccc3c(c2)OCCO3)C1 (stereo not drawn)	none (no result: Runt-CBFb FRET, PERK inhibitor, eIF4E-4G inh, Hck-Nef inh, Runt-SMMHC FRET)
O=C(Cc1ccc(S(=O)(=O)N2CCOCC2)s1)Nc1ccccc1N1CCCC1	RanGTP-Impb inh 19 (no result: Runt-CBFb FRET, PERK inhibitor, eIF4E-4G inh, Hck-Nef inh, Runt-SMMHC FRET)
Cc1ccc2nc3c(cc2c1)c(NC(=O)c1ccco1)nn3CC(C)C	RanGTP-Impb inh 78, Runt-SMMHC FRET 81
CCCS(=O)(=O)c1c(S(=O)(=O)CCC)c2cc(-c3ccncc3)ccn2c1C(=O)OC	Runt-SMMHC FRET 109
CC(=O)c1cccc(NC(=O)c2nc(-c3ccccc3)oc2C)c1	eIF4E-4G inh 39.6
Cc1[nH]nc2c1C1(CCN(Cc3ccccc3)CC1)C(C#N)=C(N)O2	RanGTP-Impb inh inconclusive
O=C(Nc1nnc(SCc2ccc(F)cc2)s1)c1ccc2ncsc2c1	eIF4E-4G inh 54
Cc1ccc2nc3c(cc(C(=O)NCC4CCCO4)c(=N)n3C3CCCC3)c(=O)n2c1 (stereo not drawn)	RanGTP-Impb inh 194 (no result: Runt-CBFb FRET, PERK inhibitor, eIF4E-4G inh, Hck-Nef inh, Runt-SMMHC FRET)
O=C(NC(=S)NCCO)c1sc2ccccc2c1Cl	none
CSc1nsc(/C=C/Nc2ccc(C)c(C)c2)c1C#N	RanGTP-Impb inh 33
N#CC1=C(N)OC2=C(CN(Cc3ccccc3)C/C2=C\c2cccnc2)C1c1cccnc1 (stereo not drawn)	none
O=C(O)c1ccccc1SCc1csc(-c2ccccc2)n1	RanGTP-Impb inh 27 (no result: Runt-CBFb FRET, PERK inhibitor, eIF4E-4G inh, Hck-Nef inh, Runt-SMMHC FRET)
CN1C=CC=C/C1=C1/N=C(c2ccccc2)OC1=O	none
CCCCCC(=O)NC(NC(=S)NC1CCS(=O)(=O)C1)C(Cl)(Cl)Cl (stereo not drawn)	eIF4E-4G inh 40.4
CCCCOC(=O)C(C#N)c1nc2ccccc2nc1N1CCN(Cc2ccc3c(c2)OCO3)CC1 (stereo not drawn)	Runt-SMMHC FRET 75 (no result: RanGTP-Impb inh)
CN1CC=C2C(C#N)=C(N)C(C#N)(C#N)C(c3ccsc3)C2C1 (stereo not drawn)	Runt-CBFb FRET 66.1, RanGTP-Impb inh 65.3, Runt-SMMHC FRET 80.4
CCn1nc(NC(=O)C2CCCO2)c2cc3cc(C)ccc3nc21 (stereo not drawn)	RanGTP-Impb inh 44
Cn1c(=O)c(C(=O)COC(=O)c2cc(C3CC3)nc3ccccc23)c(N)n(Cc2ccccc2)c1=O	none (no result: RanGTP-Impb inh)
Cc1nc(COC(=O)c2c(C)nn(-c3ccccc3)c2C)cs1	none
Cc1ccc(-c2nc(CCN3C(=O)c4ccccc4C3=O)cs2)cc1	none
Cc1sc(NC(=O)CCCC(=O)O)c(C(N)=O)c1-c1ccccc1	Hck-Nef inh 102.0
CCOC(=O)c1sc(-c2ccc(Cl)cc2Cl)nc1O	Runt-SMMHC FRET 84
Cc1ccc2c(c1)nnn2C1CCN(CC(=O)Nc2ccccc2N2CCOCC2)CC1	Runt-CBFb FRET 84
CC(C)c1c(C(=O)N/N=C/c2ccc(OCc3ccc(F)cc3)cc2)nnn1-c1nonc1N	none (no result: Runt-CBFb FRET, PERK inhibitor, eIF4E-4G inh, Hck-Nef inh, Runt-SMMHC FRET)
CCc1cccc(C)c1NC(=S)NCc1cccn1C	none
CCn1nc(NC(=O)c2ccco2)c2cc3ccccc3nc21	RanGTP-Impb inh 30
CCCCS(=O)(=O)N1CCCC(C(=O)N2CCOCC2)C1 (stereo not drawn)	none (no result: Runt-CBFb FRET, PERK inhibitor, eIF4E-4G inh, Hck-Nef inh, Runt-SMMHC FRET)
CC/C(=N\NC(=O)CCC(=O)NCc1ccccc1)c1ccc(O)cc1	none
COc1ccc(CN2C(=O)/C(=C/c3ccc(-c4ccc(Cl)c(C(=O)O)c4)o3)SC2=S)cc1	eIF4E-4G inh 65 (no result: RanGTP-Impb inh)
Cc1cccc(NC(NC(=O)c2ccccn2)C(Cl)(Cl)Cl)c1 (stereo not drawn)	none
CC1CCN(C(=O)CSc2nnc(-c3cc4ccccc4cc3O)n2Cc2ccco2)CC1	RanGTP-Impb inh 39
COc1cc(CN2CCN(CCc3ccccc3)C(CCO)C2)cc(OC)c1 (stereo not drawn)	none
COc1cc(CN2CCN(CCCc3ccccc3)CC2CCO)cc(OC)c1 (stereo not drawn)	RanGTP-Impb inh 27 (no result: Runt-CBFb FRET, PERK inhibitor, eIF4E-4G inh, Hck-Nef inh, Runt-SMMHC FRET)
CCOC(=O)/C=C1\SCC(=O)N1CC(=O)Nc1ccccc1OC(F)F	RanGTP-Impb inh 150
Nc1c(C(=O)NCCN2CCOCC2)c2nc3ccccc3nc2n1CCc1ccccc1	Runt-CBFb FRET 74, RanGTP-Impb inh 85
